High-throughput results as filed in PubChem.
aDG glyco up – increases alpha dystroglycan glycosylation. Pro5-aDG cells, alpha-DG glycosylation AlphaScreen (IIH6); 0% Pro5, 100% B10-LARGE cell signal. activation, % at 10 µM. 360,000 tested, 0.22% active;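 active = activation of at least 8% versus controls, or a plate z-score of at least 8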;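 note: Pro5 are CHO cells carrying HIG-tagged alpha-DG that lacks glycosylation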
ADAM10 inh – ADAM10 inhibition, QFRET primary screen; 370,000 tested, 0.62% active; recombinant ADAM10, EDANS/DABCYL FRET peptide cleavage, 3 h; O14672; inhibition, % at 7 µM;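 active = inhibition above a per-campaign cutoff equal to the mean of compounds falling between control-based bounds plus 3 SD, cut at about 20% in these data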;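 note: 0% = DMSO wells while the 100% control is not disclosed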
Target sequence (O14672 214-748 limits assumed): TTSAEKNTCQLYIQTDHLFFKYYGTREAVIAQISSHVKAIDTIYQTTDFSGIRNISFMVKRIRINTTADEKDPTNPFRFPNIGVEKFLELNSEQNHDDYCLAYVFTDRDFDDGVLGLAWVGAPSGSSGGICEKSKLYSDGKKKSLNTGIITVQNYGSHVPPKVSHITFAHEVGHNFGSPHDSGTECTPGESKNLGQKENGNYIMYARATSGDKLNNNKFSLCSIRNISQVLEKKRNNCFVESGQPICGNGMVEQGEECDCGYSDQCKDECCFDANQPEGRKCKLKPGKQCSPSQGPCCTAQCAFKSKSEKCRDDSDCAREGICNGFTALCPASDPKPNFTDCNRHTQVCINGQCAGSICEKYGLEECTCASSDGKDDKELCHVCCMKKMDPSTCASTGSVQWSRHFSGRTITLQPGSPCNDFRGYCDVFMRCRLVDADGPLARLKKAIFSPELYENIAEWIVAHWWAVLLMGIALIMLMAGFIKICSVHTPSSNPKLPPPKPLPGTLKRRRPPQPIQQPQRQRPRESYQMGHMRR
MPTP inh – permeability transition pore inhibition | inhibition, % at 10 µM | AID 602449 | isolated mouse mitochondria, Ca2+ swelling absorbance, 30 min | 360,000 tested, 1.4% active;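 active = inhibition of 50% or more, scaled per plate between neutral and stimulator controls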;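 note: 0% = DMSO wells given calcium and 100% = 1 mM EGTA wells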
V-ATPase pHluor – alters yeast V-ATPase proton transport; AID 504577; 350,000 tested, 0.37% active; S. cerevisiae, pHLuorin cytosolic pH fluorescence; response, % at 10 µM; in the data active = response mostly above about 7.3%, no sharp cut-off; inactive = mostly below about 5.4%; note: actives read high
Hep lipid drop – modulators of hepatic lipid droplet formation | inhibition, % at 6.5 µM | AML12 mouse hepatocytes, oleate lipid droplets, BODIPY imaging | 240,000 tested, 0.4% active;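 active = lipid droplet intensity inhibited by at least 50%, with more than 500 cells counted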
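System: AML12 hepatocytes (mouse). Probe or stimulus: oleic acid at 100 µM to induce lipid droplet formation. Times: overnight treatment with compound plus oleate. Detection: Image-based BODIPY and DAPI two-channel analysis. Evaluation: percent inhibition of filter-corrected integrated lipid droplet intensity per well.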
ADAM17 inh – inhibits human ADAM17; P78536; recombinant ADAM17, EDANS/DABCYL FRET peptide cleavage; inhibition, % at 6.95 µM; 370,000 tested, 0.83% active; AID 720648;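 active = inhibition above the mean of compounds lying between control limits plus 3 SD, set per campaign, cut at about 8.5% in these data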;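 note: 0% = DMSO-only wells as the low control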
MPTP counter – Rhodamine 123 counter-screen of mitochondrial pore hits; shares compounds with MPTP inh; isolated mitochondria, membrane potential, Rhodamine 123 fluorescence; inhibition, % at 10 µM; 5,000 tested, 78% active; in the data active = inhibition above about 22%;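 note: 0% = DMSO vehicle and 100% = positive control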
MPTP swell DR – MPTP inhibition, dose response swelling confirmation; shares compounds with MPTP inh; isolated mitochondria swelling, absorbance; IC50, µM; 780 tested, 58% active; AID 651561; in the data active = IC50 below about 20 µM
MPTP cs DR – counter-screen for mitochondrial permeability transition pore inhibitors, dose response. shares compounds with MPTP inh. IC50, µM. isolated mitochondria counterscreen, fluorescence read-out. 780 tested, 49% active. AID 651564; in the data active = IC50 below about 80 µM
* = called active by the depositor. This is a sample that favours compounds with a hit; in the whole collection about 3.1% have one here.

CC(=O)NC(c1ccccc1)c1cc(Cl)c2cccnc2c1O (stereo unspecified) was read as aDG glyco up 0, ADAM10 inh 12, MPTP inh -1, V-ATPase pHluor -3, Hep lipid drop -18 and ADAM17 inh 6.
For O=C(Nc1cccnc1)c1ccc(N2CCOCC2)c([N+](=O)[O-])c1 the results were aDG glyco up 0, ADAM10 inh 11, MPTP inh 0, V-ATPase pHluor 0 and ADAM17 inh 2.
Fc1ccc(-c2n[nH]c(=S)n2N=Cc2cccc(OCc3ccccc3)c2)cc1 was read as ADAM10 inh 5 and ADAM17 inh 2.
For CN(C)CCCN(C(=O)c1ccc2c(c1)CCCC2)c1nc2ccc(Cl)cc2s1 the results were aDG glyco up 3, ADAM10 inh 17, MPTP inh 90*, V-ATPase pHluor 0, Hep lipid drop -7, ADAM17 inh 8.7* and MPTP counter -8.
FC(F)(F)c1cccc(N2CCN(C(=S)NC3CCCCC3)CC2)c1 was read as aDG glyco up 1, ADAM10 inh 7, MPTP inh 81*, V-ATPase pHluor 1, Hep lipid drop 8, ADAM17 inh 2 and MPTP counter 72*.
For CCN(CC)c1ccc(NC(=O)c2cc(Cl)ccc2OC)cc1 the results were aDG glyco up 0, ADAM10 inh 14, MPTP inh 99*, V-ATPase pHluor -1, Hep lipid drop -7, ADAM17 inh 1, MPTP counter -17, MPTP swell DR 14* and MPTP cs DR >80.
For CCCCN(Cc1cc2cc(OC)ccc2[nH]c1=O)C(=O)c1ccccn1 the results were aDG glyco up 0, ADAM10 inh -246, MPTP inh 1, V-ATPase pHluor -4, Hep lipid drop 12 and ADAM17 inh -68.
For CC(C)(C)C1CCC(OCC(O)CN2CCN(c3ccccc3)CC2)CC1 (stereo unspecified) the results were aDG glyco up 0, ADAM10 inh 4, MPTP inh 85*, V-ATPase pHluor 3, ADAM17 inh -2, MPTP counter -4, MPTP swell DR >100 and MPTP cs DR >80.
Screening Cc1ccc2nc(-c3ccc(NC(=O)CSc4nnc(Cc5cccs5)n4C)cc3)sc2c1 returned ADAM10 inh inactive and ADAM17 inh inactive.
CCC(=O)c1ccccc1OCCCN1CCC(Cc2ccccc2)CC1 was read as aDG glyco up 1, ADAM10 inh 10, MPTP inh 69*, V-ATPase pHluor -3, Hep lipid drop -3, ADAM17 inh -2 and MPTP counter 60*.
Fc1cccc(NC(=S)NC2CCCCCCC2)c1 was read as aDG glyco up 0, ADAM10 inh 0, MPTP inh 75*, V-ATPase pHluor 2, Hep lipid drop -16, ADAM17 inh 2 and MPTP counter 98*.
Screening O=C(N/N=C/c1cc(Br)ccc1O)Nc1ccccc1 returned aDG glyco up 0, ADAM10 inh -76, MPTP inh 99*, V-ATPase pHluor -1, Hep lipid drop 17, ADAM17 inh -29 and MPTP counter 65*.
COC(=O)c1c(NC(=O)c2ccccc2)sc2c1CC(C)(C)NC2(C)C was read as aDG glyco up 0, ADAM10 inh -9, MPTP inh 73*, V-ATPase pHluor -2, Hep lipid drop 16, ADAM17 inh -2, MPTP counter -5, MPTP swell DR 18* and MPTP cs DR >80.
Screening O=C(Nc1ccc(Cl)cc1)N[C@@H]1c2c(ccc3ccccc23)OC[C@@H]1CO returned aDG glyco up 1, ADAM10 inh 6, MPTP inh 93*, V-ATPase pHluor -3, ADAM17 inh 0 and MPTP counter 74*.
Screening O=C(CSc1nnc(-c2ccc(Cl)cc2)n1-c1ccccc1)Nc1ccc(Oc2ccccc2)cc1 returned ADAM10 inh -2 and ADAM17 inh -3.
Screening O=C(CC1CCCC1)N[C@H](C(=O)N1CCC[C@H]1C(=O)NCCc1ccccc1Cl)c1ccccc1 returned ADAM10 inh -1 and ADAM17 inh -5.
For Cc1ccc(F)cc1NCC(=O)Nc1ccc(Br)cc1 the results were aDG glyco up 0, ADAM10 inh 5, MPTP inh 71*, V-ATPase pHluor 0, Hep lipid drop -5, ADAM17 inh 4 and MPTP counter 72*.
CCOc1cc(/C=C/C(=O)c2ccc(O)cc2)ccc1OCC(=O)N(C)C was read as aDG glyco up 0, ADAM10 inh -10, MPTP inh -1, V-ATPase pHluor -7, Hep lipid drop -26 and ADAM17 inh -4.
For CCC(C)c1ccc(C(C)NC(=S)NCc2ccc(F)cc2)cc1 (stereo unspecified) the results were aDG glyco up 1, ADAM10 inh 4, MPTP inh 60*, V-ATPase pHluor -3, Hep lipid drop -11, ADAM17 inh 6 and MPTP counter 94*.
Screening COc1ccc(-c2cc(C(=O)N=Nc3c(O)[nH]c4ccccc34)[nH]n2)cc1 returned ADAM10 inh -1 and ADAM17 inh 0.
For CCC(NC(=S)NCc1ccc(F)cc1)c1ccc(C(C)C)cc1 (stereo unspecified) the results were aDG glyco up 3, ADAM10 inh 13, MPTP inh 79*, V-ATPase pHluor 0, Hep lipid drop -12, ADAM17 inh 7 and MPTP counter 91*.
Cc1ccc(CNS(=O)(=O)c2ccc3c(c2)NC(=O)CO3)cc1 was read as aDG glyco up 1, ADAM10 inh -1, MPTP inh -1, V-ATPase pHluor -1, Hep lipid drop 4 and ADAM17 inh -4.
For Cc1ccc(S(=O)(=O)N2CCCCC2)cc1C(=O)Nc1ccc(N2CCOCC2)cc1 the results were aDG glyco up 1, ADAM10 inh 7, MPTP inh 17, V-ATPase pHluor 0 and ADAM17 inh 7.
Screening C[C@H]1[C@@H](OC(=O)Nc2ccccc2F)CC[C@@]23CCCN2C(=O)CCC[C@@H]13 returned ADAM10 inh -1 and ADAM17 inh -2.
O=C(NCc1ccc2c(c1)OCO2)c1c(-c2ccccc2)sc2ccccc12 was read as aDG glyco up 0, ADAM10 inh 0, MPTP inh 82*, V-ATPase pHluor 4, ADAM17 inh -4 and MPTP counter 79*.
For Cc1ccccc1NC(=O)[C@@H]1CCCN1S(=O)(=O)c1cccc2cccnc12 the results were ADAM10 inh 2 and ADAM17 inh -3.
